Assay outcomes: PubChem, several laboratories
Most compounds without a hit are left out; they make up all but 3.1% or so of the library.
A1 inh: inhibitors of the anti-apoptotic protein A1, read as caspase activation | MEF A1-2A-BIM cells, Caspase-Glo 3/7 luminescence, 3 h; percent of clofoctol response, vehicle zero | caspase activation, % (test concentration not listed) | 330,000 compounds, 0.066% hits;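 active means over half of replicate activation scores above 10%, or exactly half above 10 with the replicate mean above 10; inconclusive means replicate mean below 10 yet half the replicates above 10; inactive means over half of replicates below 10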
CSC inhib: blocks cancer stem cells | inhibition, % at 7.5 µM | 300,000 compounds, 1.1% hits | cancer stem cell-like cells viability, luminescence; in the data active means inhibition above about 75%; inconclusive means no clear call, values can overlap the other calls; tested in HMLE shEcad cells
H9c2 TAG inh: triacylglycerol accumulation inhibition | inhibition, % at 12.5 µM | AID 651582 | 230,000 compounds, 0.66% hits | H9c2 cells, Nile Red lipid (TAG) fluorescence; cells loaded with 200 µM oleic acid;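 active means pattern-corrected inhibition of lipid staining of at least 50% with the nuclear-stain viability signal not falling by more than 50%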;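 further: 0% = DMSO wells and 100% = triacsin C control wells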
Calb FLC: affects C. albicans growth with fluconazole; C. albicans CaCi-2 + fluconazole, Alamar Blue growth, 48 h; growth inhibition, % (test concentration not listed); 300,000 compounds, 0.57% hits;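 active means growth inhibition above about 58% in most replicates, limit read from the data, passing the limit was not always enough; inconclusive means exactly half the replicates above a set limit; inactive means most replicates below a set limit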;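 further: all wells also contain fluconazole at 8 µg/ml as a sub-toxic cotreatment; 0% = median of DMSO wells and 100% = median of geldanamycin control wells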
Beta cell apopt: blocks beta cell apoptosis; INS-1E cytokine-induced death, ATP luminescence, 48 h; percent of positive-control rescue, neutral wells zero; protection from apoptosis, % (concentration not given with the values); 300,000 compounds, 0.8% hits; AID 435005;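 active means Every replicate reaches about 75%, or at least half do and their mean reaches it too, limit read from the data; inconclusive means At least half of replicates reach the limit but their mean does not; inactive means Under half of replicates reach the limit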;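 further: 0% = cytokine-treated negative control wells and 100% = positive control rescue; higher means more ATP so stronger rescue from cytokine killing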
T cruzi repl: T. cruzi replication inhibition; T. cruzi beta-gal in NIH3T3, luminescence, 90 h; inhibition, % (no concentration beside the values); 300,000 compounds, 1.4% hits;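 active means mean inhibition across valid replicates above about 55%, limit read from the data; inconclusive means mean below that limit but half or more replicates reach it; inactive means mean below it, under half of replicates reach it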;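 further: signal also drops with host cell toxicity which is not excluded here; 0% = plate median of DMSO wells and 100% = zero luminescence signal; higher percent means less beta-gal luminescence so fewer parasites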
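System – NIH/3T3 host cells with β-galactosidase reporter T. cruzi · Doses – single 50 nL compound addition per well in DMSO · Reagent – 5000 T. cruzi trypomastigotes/well · Medium – Low-serum DMEM with 2% FBS · Timing – ≥90 h infection period, 3 h prior cell attachment · Evaluation – parasite load inhibition, % · Technique – GalScreen luminescence, 60 min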
* hit, by the source's call; ? = inconclusive; . = not tested or not shown.

SMILES	A1 inh	CSC inhib	H9c2 TAG inh	Calb FLC	Beta cell apopt	T cruzi repl
Cc1cn([C@H]2C[C@H](O)[C@@H](CNC(=O)c3ccccn3)O2)c(=O)[nH]c1=O	.	.	2	.	.	.
O=c1[nH]c(=O)n(-c2ccc(F)cc2)c2c1C(C(F)(F)F)(C(F)(F)F)N=C(c1ccc(F)cc1)N2	0	.	.	-14	76*	-13
O=C(NC1CCCC1)C(c1ccncc1)N(Cc1ccco1)C(=O)c1ccc(-c2ccccc2)[nH]1 (stereo unspecified)	-1	18	12	9	1	56*
O=C(C[n+]1cc(-c2ccccc2)n2c1CCCCC2)c1ccc(Cl)cc1	0	3	.	?	4	38
C/C(=N\NC(=O)C1(C)CC1(Br)Br)c1cccc(NC(=O)c2ccc(C)o2)c1 (stereo unspecified)	0	15	9	10	.	14
COc1ccc2cc1Oc1ccc(cc1)C[C@H]1c3c(cc(OC)c4c3Oc3c(ccc5c3[C@H](C2)N(C)CC5)O4)CCN1C	-1	105*	109*	.	122*	.
O=C(/C(=C/O)N=Nc1ccccc1)c1ccncc1	0	15	10	11	4	-14
COc1cccc(CN(C)C(=O)c2cc(COc3c(F)cccc3F)on2)c1	1	7	0	51	0	17
Cc1c(C(=O)Nc2nc3ccccc3[nH]2)oc2c(Cl)cccc12	0	10	.	2	38	70*
CCOC(=O)c1cnc2ccc(C)cc2c1Nc1ccc(N2CCOCC2)cc1	1	0	8	96*	0	24
COc1ccc(CCNc2ncnc3sc(C)cc23)cc1OC	2	3	.	107*	107*	-42
CN(C)c1ccc(C2CNC(c3ccc(Cl)c([N+](=O)[O-])c3)c3[nH]c4ccccc4c32)cc1 (stereo unspecified)	0	.	47	-2	7	57*
O=C(c1ccco1)N1CCN(C(=S)Nc2ccc(Br)cc2Cl)CC1	-1	2	0	2	2	15
C#CCOCCOCCOCCNc1nc(N2CCN(C(=O)CCCCCCCCCCNC(=O)[C@H](CCCCN)n3cc(C)nn3)CC2)nc(N2CCN(C(=O)CCCCCCCCCCNC(=O)[C@H](CCCN=C(N)N)n3cc(C[C@@H](C)CC)nn3)CC2)n1	?	168*	.	.	100*	.
Cc1cc(Br)ccc1OCC(=O)NNC(=O)C(=O)Nc1ccccc1	1	6	4	89*	-1	-6
CCOC(=O)c1c(-c2cccs2)csc1NC(=O)c1ccncc1	0	-6	-1	25	1	55*
CCc1ccc(NC(=S)N(Cc2cccnc2)Cc2ccco2)cc1	0	5	-18	-23	-5	.
C=CCOc1c(Cl)cc(CNc2ccc(C)c(Cl)c2)cc1OC	0	54	.	3	47	55*
O=C(NC12CC3CC(CC(C3)C1)C2)c1ccc(-c2ccc(Cl)cc2)o1	1	13	.	14	14	59*
CCN(CC)S(=O)(=O)c1cccc(C(=O)N/N=C/c2ccc([N+](=O)[O-])o2)c1	-1	12	2	-2	-1	56*
Cc1cccc(-n2cc(CN(C)Cc3nccn3C)c(-c3cccc(F)c3)n2)c1	0	103*	.	14	-3	65*
CCOc1ccc2nc(N=NC3=C(O)CC(C)(C)CC3=O)sc2c1	0	25	6	89*	0	-13
O=[N+]([O-])c1ccc(C=Nc2cccc3ccccc23)s1	-1	7	5	14	7	61*
CC(=O)Nc1nc(-c2ccc3c(c2)CCN3S(C)(=O)=O)cs1	-2	1	5	4	.	-8
COc1cc2nc(SCc3ccc(F)cc3)n(Cc3cccs3)c(=N)c2cc1OC	1	0	.	24	18	36
SMILES	A1 inh	CSC inhib	H9c2 TAG inh	Calb FLC	Beta cell apopt	T cruzi repl
CC(C)Cc1ccc(CN2CCCC(NC(=O)c3nn(C)c(=O)c4ccccc34)C2)cc1 (stereo unspecified)	.	.	-20	-4	.	60*
CC1CC(C)(C)CC2(C1)NC(=O)N(CC(=O)N1CCN(S(=O)(=O)c3ccc(F)c(F)c3F)CC1)C2=O (stereo unspecified)	.	.	-5	.	.	.
CCCCCN(C(=O)CSc1n[nH]c(-c2ccc(C)cc2)n1)c1c(N)n(CCCC)c(=O)[nH]c1=O	1	-6	15	1	-4	-13
O=C1c2ccccc2NC(c2ccco2)N1/N=C/c1ccco1 (stereo unspecified)	-1	-2	-7	9	-2	-2
O=C(N/N=C/c1cccc([N+](=O)[O-])c1)c1cccc2cc[nH]c12	-1	2	4	28	1	-11
CC(=O)Nc1ccc(NC(=O)CSc2ccccn2)cc1	0	-26	.	-6	2	-29
NC(=O)C1CCN(C(=O)C(=O)c2cn(CC(=O)N3CCCCCC3)c3ccccc23)CC1	0	8	4	-5	2	62*
O=C(NC1CCCN(Cc2ccc(Cl)cc2)C1)c1c(F)ccc(F)c1F (stereo unspecified)	1	-8	-14	5	.	45
CCCCNC(=O)C(c1ccc(OCC(=O)OC)c(C(=O)OC)c1)N(CCOC)C(=O)CCCCCN1C(=O)NC(c2ccc(-c3ccccc3)cc2)C(C(=O)OCc2ccccc2)=C1C (stereo unspecified)	2	125*	.	1	-2	21
O=c1[nH]c(/C(Cl)=C/c2cc(Cl)ccc2O)nc2cc(Cl)ccc12	0	101*	.	-7	-4	-11
Cn1cnc2nc[nH]c2c1=S	.	.	-8	.	.	.
Cc1ccc(C2=N/C(=C\c3ccc(F)cc3)C(=O)N2)cc1	1	.	8	.	0	.
CC(C)(C)c1ccc(C(=O)N2CCC2(C)C(=O)NCc2cccc3ccccc23)cc1 (stereo unspecified)	.	.	6	.	.	.
O=C(Nc1ccncc1)Nc1ccc(Br)cc1Cl	0	13	3	50	-1	56*
O=c1[nH]c2cc(Cl)c(Br)cc2o1	.	.	-2	.	.	.
CC(=O)Nc1ncnc2c1c(-c1ccc(Cl)cc1)nn2C(C)(C)C	4	19	15	102*	-1	61*
CCN(CC)CCN1C(=O)/C(=C\c2ccc(Cl)c([N+](=O)[O-])c2)SC1=Nc1ccc(OC)cc1	0	?	.	10	-1	57*
CN(C(=O)CN1C(=O)c2cccc(N)c2C1=O)C1CCCCC1	1	-2	-10	.	0	.
O=C1c2ccccc2C2=Nc3ccccc3SC(c3ccc(Cl)cc3)C12 (stereo unspecified)	0	127*	.	7	95*	47
CC(=O)O[C@@]12CO[C@@H]1C[C@H](O)[C@@]1(C)C(=O)[C@H](O)C3=C(C)[C@@H](OC(=O)[C@H](O)[C@@H](NC(=O)OC(C)(C)C)c4ccccc4)C[C@](O)([C@@H](OC(=O)c4ccccc4)[C@H]21)C3(C)C	0	55	.	6	.	56*
Cc1cc(Cl)c(S(=O)(=O)N2CCN(c3ccc(F)cc3)CC2)cc1OCC(N)=O	1	11	-39	12	.	5
C=CCN(CC=C)C(=S)NC(=O)Cc1cccc2ccccc12	1	12	.	-15	-5	2
Cc1cccc(Oc2cc(NC(=O)Cn3cnc([N+](=O)[O-])n3)cc([N+](=O)[O-])c2)c1	0	32	-3	.	-2	.
Cc1cccc(NC(=O)C(C)Sc2ncnc3sccc23)c1 (stereo unspecified)	.	.	-15	.	.	.
COc1ccccc1NC(=O)C(C)OC(=O)CCNS(=O)(=O)c1cccc(C(F)(F)F)c1 (stereo unspecified)	1	.	2	.	-4	.
